Each structure is given as a SMILES string.

Holding throughout (assay type): functional
Conditions in all cases: read-out: DIZ

One experiment deals with Bacillus subtilis. The experiment is described as follows: Antimicrobial activity against Bacillus subtilis ATCC 6633 at 2 mM after overnight incubation by agar diffusion method. An outline of the steps:
(§1)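 Agar diffusion: 9 mm wells cut in Standard I Nutrient Agar or Mueller Hinton II agar, each loaded with 50 µl of a 2.0 mM compound solution in 1:9 DMSO:MeOH. Ciprofloxacin was run as control at 5 µg/mL in H2O. Plates were incubated at 37 °C for 24 h, and the inhibition zone diameter was read in mm. Zones were flagged as partially clear, unclear with colonies, or faint.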
Background: Agar diffusion results depend on both activity and mobility in agar.

The subject of experiment [1] is Pseudomonas aeruginosa. Description: Antimicrobial activity against Pseudomonas aeruginosa K799/61 mutant at 2 mM after overnight incubation by agar diffusion method. In outline: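 Agar well diffusion: 50 µl of a 2.0 mM solution in 1:9 DMSO:MeOH placed in 9 mm wells cut in nutrient agar or Mueller Hinton II agar; plates incubated 37 °C for 24 h, then inhibition zone diameter measured in mm. Zones scored as clear, partially clear, unclear (many colonies inside) or faint. Ciprofloxacin positive control at 5 µg/mL in water.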

The test system of experiment [2] is Escherichia coli. Description: Antimicrobial activity against Escherichia coli ATCC 25922 at 2 mM after overnight incubation by agar diffusion method. An outline of the steps:
as §1

The subject of the next experiment is Micrococcus luteus. The experiment is described as follows: Antimicrobial activity against Micrococcus luteus ATCC 10240 at 2 mM after overnight incubation by agar diffusion method. In outline:
as §1

In another experiment the test system is Enterococcus faecalis. Description: Antimicrobial activity against Enterococcus faecalis ATCC 49532 at 2 mM after overnight incubation by agar diffusion method. In outline: as §1
Experiment [3] has as its system Escherichia coli. The experiment is described as follows: Antimicrobial activity against Escherichia coli X580 at 2 mM after overnight incubation by agar diffusion method.
In another experiment the test system is Staphylococcus aureus. The experiment is described as follows: Antimicrobial activity against wild type Staphylococcus aureus SG 511 at 2 mM after overnight incubation by agar diffusion method. An outline of the steps: as §1
For experiment [4], the system named is Pseudomonas aeruginosa. Description: Antimicrobial activity against wild type Pseudomonas aeruginosa K799 at 2 mM after overnight incubation by agar diffusion method. An outline of the steps: as §1
The subject of the next experiment is Mycolicibacterium vaccae. Description: Antimicrobial activity against Mycobacterium vaccae IMET 10670 at 2 mM after overnight incubation by agar diffusion method. An outline of the steps:
as §1

As for `O=C(NO)OC[C@H]1CN(c2ccc(N3CCSCC3)c(F)c2)C(=O)O1`, the zone of inhibition at 2000 µM in the experiment on Bacillus subtilis is 16 mm; in the experiment on Pseudomonas aeruginosa [1], 0 mm; with Escherichia coli [2], 0 mm; in the experiment on Micrococcus luteus, 33 mm; in the experiment with Enterococcus faecalis it was 16 mm; in the experiment with Escherichia coli [3] it was 20 mm. In addition, the figures for the zone of inhibition at 2000 µM in the experiment on Staphylococcus aureus and in the experiment with Pseudomonas aeruginosa [4] were 16 mm and 0 mm, respectively.

As to `CC(=O)NC[C@H]1CN(c2ccc(N3CCOCC3)c(F)c2)C(=O)O1` [LINEZOLID], the zone of inhibition at 2000 µM with Bacillus subtilis was determined as 31 mm; in the experiment on Mycolicibacterium vaccae, 42 mm; in the experiment with Pseudomonas aeruginosa [1] it was 10 mm; with Escherichia coli [2] it was 0 mm; in the experiment on Micrococcus luteus, 38 mm; in the experiment with Enterococcus faecalis it was 25 mm. The zone of inhibition at 2000 µM in the experiment with Escherichia coli [3] was 0 mm; in the experiment on Staphylococcus aureus, 27 mm; in the experiment with Pseudomonas aeruginosa [4], 0 mm.

These data come from ChEMBL document CHEMBL1158519, “Syntheses and antibacterial activity studies of new oxazolidinones from nitroso Diels-Alder chemistry” (2010).
